Inconclusive results are not listed. Active and inactive are the calls of the source.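 How the source made its calls: active means compounds raising caspase signal whose fitted AC50 is at most ten times the top tested dose; inconclusive means flat fit with 30 to 70% activity, or failed fit; inactive means the rest.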
What follows are molecules tested on HMC 1-8 low-A1 cells, caspase-3/7 luminescence, 3 h (assay: caspase activation in low-A1 HMC 1-8 cells, dose response, counter-screen for A1 inhibitor project, cell-based, caspase luminescence (AID 449755)).
Summary of the method: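 Test system: low-A1 HMC 1-8 human cancer cell line; Input: 2500 cells/well; Buffer or medium: RPMI-1640 growth medium with 10% FBS; Compound: pin-transferred compound; Times: 3 h compound exposure, 37 °C/5% CO2, 1 h room-temperature detection; Measured by: caspase-3/7 DEVD luminescence; Evaluation: caspase-3/7 activation, marking off-target non-A1 activity.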
For CCOC(=O)C1=C(c2ccccc2)O/C(=C(/C#N)C(F)(F)F)S1, the AC50 was > 35 µM (inactive).
In the case of COc1ccc(N(C(=O)CCl)C(C(=O)NCCc2ccccc2)c2cccs2)cc1Cl (stereo not drawn), the AC50 is reported as > 35 µM (inactive).
In the case of Cc1nn(Cc2ccc(Cl)cc2Cl)c(C)c1NC(=O)Cn1nc([N+](=O)[O-])c(Cl)c1C, the AC50 is reported as > 35 µM (inactive).
With COc1ccc(-c2ccc3c(c2)S(=O)(=O)c2cccc(C(=O)NCCOc4ccccc4)c2C3=O)cc1OC the AC50 was > 35 µM (inactive).
For Cc1ccc(N(Cc2cc(=O)[nH]c3ccccc23)C(=O)CCl)cc1, the AC50 was > 35 µM (inactive).
For Cc1cc(NC(=O)CSc2nc3cc(Cl)ccc3c(=O)n2Cc2ccco2)no1, the AC50 was > 35 µM (inactive).
With COc1ccc(-c2cc(=O)oc3c(C)c(OC(=O)c4cccs4)ccc23)cc1 the AC50 was > 35 µM (inactive).
With CC(C)c1cccc(-c2ccc3c(c2)S(=O)(=O)c2cccc(C(=O)NCc4ccccc4Cl)c2C3=O)c1 the AC50 was > 35 µM (inactive).
For Cc1ccc(C2(c3ccc(C)cc3)CC2C(=O)Nc2ccc([N+](=O)[O-])cc2O)cc1 (stereo not drawn), the AC50 was > 35 µM (inactive).
In the case of Cc1ccc(C)c(S(=O)(=O)NCC(=O)Nc2sc3c(c2C(N)=O)CCC(C)C3)c1 (stereo not drawn), the AC50 is reported as > 35 µM (inactive).
CC1=NNC(=O)/C1=C\c1cn(-c2ccccc2)nc1-c1ccccc1 was tested, and the AC50 was > 35 µM (inactive).
In the case of CCc1ccc(NC(=O)c2nc(S(=O)(=O)Cc3ccccc3)ncc2Cl)cc1, the AC50 is reported as > 35 µM (inactive).
With Cc1ccc(S(=O)(=O)c2nnn3c2nc(Nc2cccc(C)c2)c2ccccc23)cc1 the AC50 was > 35 µM (inactive).
O=C(COc1ccc(/C=N/NC(=O)c2cc3ccccc3o2)cc1Cl)Nc1ccccc1 showed an AC50 of 8.65 µM.
For O=C(Nc1ccc2oc(-c3ccccc3Cl)nc2c1)c1cncc(Br)c1, the AC50 was > 35 µM (inactive).
In the case of COc1cc(-c2cc(-c3ccccc3)nc(SCC(=O)Nc3nccs3)c2C#N)cc(OC)c1OC, the AC50 is reported as > 35 µM (inactive).
In the case of CCc1nnc(NC(=O)c2nc(S(=O)(=O)Cc3ccccc3)ncc2Cl)s1, the AC50 is reported as > 35 µM (inactive).
With CCCc1ccc(OCc2ccc(C(=O)N/N=C/c3cccc([N+](=O)[O-])c3)o2)c(OC)c1 the AC50 was 7.31 µM.
Cc1cccc(C)c1NC(=O)C(Cl)C(=O)c1ccccc1 (stereo not drawn) was tested, and the AC50 was > 35 µM (inactive).
In the case of COc1ccc(C2CC(c3c(O)cc(C)oc3=O)=NCCS2)c(OC)c1 (stereo not drawn), the AC50 is reported as > 35 µM (inactive).
With CCOc1ccc(NCc2cccn2-c2nnc(N3CCC(C(=O)NCCCN4CC(C)CC(C)C4)CC3)s2)cc1 (stereo not drawn) the AC50 was > 35 µM (inactive).
For COc1ccc(Oc2cc(NC(=O)c3nn(C)cc3[N+](=O)[O-])cc([N+](=O)[O-])c2)cc1, the AC50 was > 35 µM (inactive).
In the case of Cc1ccc(CS(=O)(=O)c2ncc(Cl)c(C(=O)Nc3nnc(C(C)C)s3)n2)cc1, the AC50 is reported as > 35 µM (inactive).
In the case of Cc1ccc(C#N)c(SCC(=O)Nc2nccs2)n1, the AC50 is reported as > 35 µM (inactive).
In the case of CCC1CCCCN1S(=O)(=O)c1ccc(NC(=O)c2nc(S(C)(=O)=O)ncc2Cl)cc1 (stereo not drawn), the AC50 is reported as > 35 µM (inactive).
For O=C(CCl)N=c1sccn1Cc1ccccc1Cl, the AC50 was > 35 µM (inactive).
For CC(=O)Nc1sc(N/N=C\c2cccc(Cl)c2)nc1-c1cccs1, the AC50 was > 35 µM (inactive).
For c1ccc(-c2sc3ccccc3c2-c2ccc(OCCN3CCCC3)cc2)cc1, the AC50 was > 35 µM (inactive).
With COc1ccc(C(=O)/C=C/C(=O)N(CC(=O)NC2CCCCC2)Cc2cccs2)c(O)c1 the AC50 was 5.69 µM.
In the case of N#C/C(=C\c1ccc(OCc2ccccc2)cc1)C(=O)Nc1nc2c(s1)CCN(Cc1ccccc1)C2, the AC50 is reported as > 35 µM (inactive).
For Cc1ccc(NC(=O)CSc2nc3nc(C)c(Br)cc3[nH]2)cc1F, the AC50 was > 35 µM (inactive).
With O=C(Cn1c(C(F)(F)F)nc2ccccc21)N=Nc1c(O)[nH]c2ccc(Br)cc12 the AC50 was 32.3 µM.
With CC(=O)Nc1ncnc2c1c(-c1ccc(Cl)cc1)nn2C(C)(C)C the AC50 was > 35 µM (inactive).
